Screening results deposited in PubChem by Broad Institute.
KDM4C inh: KDM4C (human) demethylase inhibition. Q9H3R0. GST-KDM4C 2-372, H3K9me3 peptide, LANCE TR-FRET. inhibition, % at 12.5 µM. actives 0.15% (n = 96,000). AID 720574;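 active = mean replicate inhibition above about 25%, with at least 55% of replicates also reaching it, limit read from the data, passing the limit was not always enough; inconclusive = only one of those two conditions met; inactive = neither condition met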
Target sequence (Q9H3R0 2-372 limits assumed): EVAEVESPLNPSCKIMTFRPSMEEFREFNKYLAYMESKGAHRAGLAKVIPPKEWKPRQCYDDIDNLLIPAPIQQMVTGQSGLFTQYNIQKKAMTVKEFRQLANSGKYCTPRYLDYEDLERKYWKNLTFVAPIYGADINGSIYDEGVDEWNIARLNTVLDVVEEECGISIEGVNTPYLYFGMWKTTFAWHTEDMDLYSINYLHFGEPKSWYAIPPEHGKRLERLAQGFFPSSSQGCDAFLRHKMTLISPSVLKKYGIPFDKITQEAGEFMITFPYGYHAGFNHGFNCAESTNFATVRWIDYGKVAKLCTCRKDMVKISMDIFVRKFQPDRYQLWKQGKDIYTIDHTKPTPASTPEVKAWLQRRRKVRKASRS
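Test system: N-terminal GST-fused human GASC-1 (KDM4C) fragment, residues 2-372; quantity: GASC-1 enzyme at 10 nM final in reaction; dosing: single dose; schedule: 30 min demethylation and 1 h detection at room temperature; signal: LANCE TR-FRET, excitation 340 nm, emissions 618 and 671 nm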
T cruzi growth-1: inhibitors of T. cruzi proliferation; T. cruzi beta-gal in NIH3T3, GalScreen luminescence, 90 h; inhibition, % at 8.34 µM; actives 5.9% (n = 77,000); AID 624255;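 active = mean inhibition above about 93%, with at least 55% of replicates each passing it, limit read from the data, passing the limit was not always enough; inconclusive = only one of those two conditions holds; inactive = neither condition holds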
IDH1 R132H inh: inhibitors of human IDH1 R132H; O75874; IDH1 R132H reductase, diaphorase/resazurin fluorescence, 60 min; inhibition, % at 10 µM; actives 0.18% (n = 70,000); in the data active = inhibition above about 34%; inconclusive = no clear call, values can overlap the other calls; inactive = below about 11%;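 note: 0% = DMSO and 100% = no enzyme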
Target sequence (O75874 whole entry R132H): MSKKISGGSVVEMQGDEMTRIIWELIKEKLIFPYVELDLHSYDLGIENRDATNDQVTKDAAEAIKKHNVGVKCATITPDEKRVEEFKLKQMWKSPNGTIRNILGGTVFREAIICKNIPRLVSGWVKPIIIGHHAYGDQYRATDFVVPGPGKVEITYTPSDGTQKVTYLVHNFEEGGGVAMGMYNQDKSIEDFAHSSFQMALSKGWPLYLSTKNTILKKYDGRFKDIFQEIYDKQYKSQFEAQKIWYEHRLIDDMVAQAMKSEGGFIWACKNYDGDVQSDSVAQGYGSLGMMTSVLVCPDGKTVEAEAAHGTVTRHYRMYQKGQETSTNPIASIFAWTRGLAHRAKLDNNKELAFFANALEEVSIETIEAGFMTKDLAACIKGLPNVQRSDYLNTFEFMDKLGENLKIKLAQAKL
Pf Dd2 inh: blocks growth of Plasmodium falciparum Dd2 parasites; actives 2.3% (n = 94,000); P. falciparum Dd2 growth, SYBR Green, 72 h; active compounds read low; activity change, % at 10 µM; AID 1159554; in the data active = activity change below about -80%; inconclusive = no clear call, values can overlap the other calls
T cruzi growth-2: inhibitors of T. cruzi proliferation; actives 72% (n = 5,600); inhibition, % at 8.35 µM; T. cruzi beta-gal in NIH3T3, GalScreen luminescence, 90 h; shares compounds with T cruzi growth-1;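 active = mean replicate inhibition above about 95% and at least 55% of replicates individually reaching it, limit read from the data; inconclusive = only one of the two criteria is met; inactive = neither criterion is met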
T cruzi growth-3: Trypanosoma cruzi proliferation inhibition; shares compounds with T cruzi growth-1; T. cruzi beta-gal in NIH3T3, GalScreen luminescence, 90 h; inhibition, % at 2.09 µM; actives 21% (n = 5,600); AID 651740;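 active = mean inhibition above about 95%, with at least 55% of replicates also reaching it, limit read from the data; inconclusive = meets just one of the two conditions; inactive = meets neither condition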;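 note: plate controls were neutral control median for no effect and positive control median for full effect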
3T3 cytotox: cytotoxicity in mouse NIH/3T3 fibroblasts; shares compounds with T cruzi growth-1; NIH/3T3 viability, CellTiter-Glo ATP luminescence, 90 h; actives 14% (n = 5,600); cytotoxicity (signal decrease), % at 8.35 µM; AID 651742;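 active = mean signal decrease across replicates above about 35% based on untreated-well scatter, with enough replicates individually passing, limit read from the data; inconclusive = no rule stated though some were filed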;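 note: 0% = median of neutral control wells and 100% = median of positive control wells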
3T3 cytotox 2: cytotoxicity in mouse NIH/3T3 fibroblasts; AID 651744; inhibition, % at 24.9 µM; NIH/3T3 viability, CellTiter-Glo ATP luminescence, 90 h; shares compounds with T cruzi growth-1; actives 56% (n = 5,600);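 active = mean loss of cell viability signal at or above a set limit, and enough replicates individually reaching it; inconclusive = meets only the mean limit or only the replicate share; inactive = meets neither condition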;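 note: 0% = median of neutral control wells and 100% = median of positive control wells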
* = called active by the depositor; ? = inconclusive; nt = no result given. Shown are actives, neighbours in structure and some others; about 5.9% of the full set was active somewhere.

SMILES	KDM4C inh	T cruzi growth-1	IDH1 R132H inh	Pf Dd2 inh	T cruzi growth-2	T cruzi growth-3	3T3 cytotox	3T3 cytotox 2
CCS(=O)(=O)N1CCCCN2[C@H](CO)[C@H](c3ccc(-c4ccccc4F)cc3)[C@H]2C1	-2.6	99.5*	nt	-33.3	95.6*	55.1	9.3	60.6*
O=C(CN1C(=O)c2cccc3cccc1c23)Nc1ccccc1C(=O)N1CCOCC1	nt	nt	0.1	nt	nt	nt	nt	nt
C[C@@H]1CN([C@@H](C)CO)S(=O)(=O)c2ccc(Br)cc2O[C@H]1CN(C)Cc1ccncc1	nt	100.8*	nt	-40.8	102.1*	98.6*	25.0	13.9
Cc1ccc(S(=O)(=O)Nc2ccc3c(c2)C(=O)N([C@@H](C)CO)C[C@H](C)[C@H](CN(C)S(=O)(=O)c2ccc(F)cc2)OCCCC[C@@H](C)O3)cc1	0.5	?	-10.3	-67.0	104.7*	76.7	20.1	31.6*
C[C@@H]1CN([C@H](C)CO)C(=O)c2cc(NC(=O)Nc3cccc4ccccc34)ccc2O[C@@H](C)CCCCO[C@H]1CN(C)C(=O)C1CCCCC1	-1.7	?	nt	-65.6	104.1*	105.6*	15.4	23.6
C[C@@H]1CN([C@@H](C)CO)C(=O)CCCn2cc(nn2)CO[C@H]1CN(C)C(=O)c1ccc(N2CCN(C)CC2)cc1	-1.1	?	-0.2	-1.9	35.0	5.1	-23.0	1.3
N#C[C@@H]1N[C@@H](CO)[C@@H]1c1ccc(C#Cc2ccc(F)cc2)cc1	-1.5	103.1*	nt	6.9	104.9*	40.6	-3.8	-7.3
Cc1ccc(S(=O)(=O)N2C(=O)CCC2C(=O)Nc2ccccc2-c2ccccc2)cc1 (stereo not given)	nt	nt	-0.9	nt	nt	nt	nt	nt
COc1ccccc1-c1nnc(SCC(=O)Nc2ccccc2C(F)(F)F)n1C	nt	nt	0.0	nt	nt	nt	nt	nt
Cc1ccc(S(=O)(=O)Nc2ccc3c(c2)C(=O)N([C@@H](C)CO)C[C@@H](C)[C@H](CN(C)S(=O)(=O)c2ccc(F)cc2)OCCCC[C@@H](C)O3)cc1	0.1	102.8*	nt	-21.7	105.9*	66.1	-0.6	6.4
O=C1C[C@H](c2ccc(O)cc2)Oc2c1c(O)cc(O)c2[C@@H]1C(=O)c2c(O)cc(O)cc2O[C@H]1c1ccc(O)cc1	nt	nt	4.4	nt	nt	nt	nt	nt
C[C@@H]1CN([C@@H](C)CO)S(=O)(=O)c2ccc(C#Cc3ccccc3F)cc2O[C@@H]1CN(C)C(=O)c1ccc2c(c1)OCO2	4.0	nt	-1.6	-78.1	nt	nt	nt	nt
CC(C)CC#Cc1ccc([C@H]2[C@@H](CO)N3CCCCN(C(=O)Nc4ccccc4)C[C@@H]23)cc1	-1.1	105.8*	nt	-3.7	98.3*	102.9*	20.6	86.6*
Cc1noc(C)c1S(=O)(=O)N(C)C[C@@H]1OCc2ccccc2-c2c(n(C)c3ccccc23)C(=O)N([C@@H](C)CO)C[C@H]1C	-0.4	11.4	0.1	17.2	nt	nt	nt	nt
COc1cc2c(cc1NC(=O)COc1ccc(Br)cc1Cl)oc1ccccc12	nt	nt	-0.2	nt	nt	nt	nt	nt
C[C@H](CO)N1C[C@H](C)[C@H](CN(C)S(=O)(=O)c2cccs2)Oc2ncc(-c3cc4ccccc4o3)cc2C1=O	-7.6	123.0*	-1.5	-74.6	110.0*	75.3	35.1*	15.0
C/C=C/c1ccc2c(c1)O[C@@H](CN(C)Cc1ccccc1F)[C@H](C)CN([C@@H](C)CO)S2(=O)=O	-1.7	115.8*	0.1	-21.9	95.8*	90.1	56.9*	104.7*
C[C@H]1CN([C@@H](C)CO)C(=O)c2cc(C3=CCCCC3)cnc2O[C@@H]1CN(C)Cc1ccccc1C(=O)O	-0.8	108.0*	nt	-6.8	22.6	5.8	8.9	-23.6
CCOC(=O)c1c(NC(=O)c2nc3ncccn3n2)sc2c1CCCC2	nt	nt	0.0	nt	nt	nt	nt	nt
O=C(CSc1nc(O)cc(=O)n1-c1ccccc1)Nc1ccccc1Cl	nt	nt	-0.1	nt	nt	nt	nt	nt
COc1cccc2cc(C(=O)C3C(=O)C(=O)N(CCc4ccccc4)C3c3cccnc3)oc12 (stereo not given)	nt	nt	-0.4	nt	nt	nt	nt	nt
C[C@@H]1CN([C@@H](C)CO)S(=O)(=O)c2ccc(-c3ccccc3)cc2O[C@@H]1CN(C)C(=O)Nc1ccccc1F	3.3	-77.6	nt	-28.0	nt	nt	nt	nt
CC(=O)c1ccc(NC(=O)CSc2nnc3n(-c4ccccc4)c(=O)c4c5c(sc4n23)COC(C)(C)C5)cc1	nt	nt	-0.1	nt	nt	nt	nt	nt
COc1ccccc1S(=O)(=O)N(C)C[C@@H]1Oc2ncc(-c3ccc(C)cc3)cc2C(=O)N([C@@H](C)CO)C[C@H]1C	-2.2	101.5*	-0.7	-11.3	102.1*	65.4	28.3	55.3*
Cc1ccc(S(=O)(=O)Nc2ccc3c(c2)C(=O)N([C@@H](C)CO)C[C@H](C)[C@H](CN(C)S(=O)(=O)c2ccc(F)cc2)OCCCC[C@H](C)O3)cc1	0.2	115.9*	nt	-73.5	104.3*	66.9	-2.3	9.2
SMILES	KDM4C inh	T cruzi growth-1	IDH1 R132H inh	Pf Dd2 inh	T cruzi growth-2	T cruzi growth-3	3T3 cytotox	3T3 cytotox 2
CCn1ncc(C2=NOC(C(=O)Nc3ccc(Cl)c(Cl)c3)C2)c1C (stereo not given)	nt	nt	-0.1	nt	nt	nt	nt	nt
CN(C)C(=O)c1ccc(-c2ccc3c(c2)[C@@H]2[C@@H](CCN2C(=O)Cc2ccccn2)[C@H](CO)N3C)cc1	0.1	103.6*	nt	-66.7	104.3*	61.6	-23.0	5.5
O=C(Nc1ccc(Cl)cc1)N1C[C@H]2[C@@H](c3ccccc31)[C@@H](CO)N2CC1CCCC1	-0.5	108.1*	nt	-13.9	99.3*	78.0	2.0	50.1*
COc1ccccc1C#Cc1ccc([C@H]2[C@@H](CO)N3CCCCN(C(=O)C4CC4)C[C@H]23)cc1	nt	107.8*	nt	-25.1	105.5*	103.1*	21.9	104.6*
C[C@@H]1CN([C@@H](C)CO)S(=O)(=O)c2ccc(C#CC3CCCC3)cc2O[C@H]1CN(C)C(=O)c1cccc(F)c1	-2.3	120.0*	nt	?	91.2	100.1*	41.4*	105.7*
CCOC(=O)c1c(NC(=O)COc2ccccc2Br)sc(C)c1C	nt	nt	0.2	nt	nt	nt	nt	nt
Cn1c(SCC(=O)Nc2ccc(Br)cc2)nnc1-c1cccnc1	nt	nt	-0.1	nt	nt	nt	nt	nt
Nc1cc(N)nc(SCC(=O)Nc2ccc(Oc3ccccc3)cc2)n1	nt	nt	-0.2	nt	nt	nt	nt	nt
CCc1ccc(-c2nc3cc(NC(=O)COc4ccc([N+](=O)[O-])cc4)ccc3o2)cc1	nt	nt	-0.6	nt	nt	nt	nt	nt
